According to article PMC3462166 (Journal of the American Chemical Society, 2012):
Where “and” joins values, the source holds several entries; their conditions need not be identical. Identical values can stand only once.

Legend:
[1] = tested on: CD22 (Siglec-2) on B cells; conditions: ligand targeting chemotherapeutic loaded liposomes; cited from earlier work
murine Sn = murine Sn (Mus musculus, UniProt Q62230); conditions: inhibition of mSn-Fc chimera binding to natural-ligand beads; triplicate, ± SD
In short: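 Magnetic beads coated with Neu5Acα2-3Galβ1-4GlcNAc were bound by murine sialoadhesin-Fc chimera in the presence of serial dilutions of competitor (9-N-acyl sialoside analogs). Displacement of bead-bound chimera was read by flow cytometry, and IC50 was taken as the concentration needed to displace the bound chimera. Titrations were run in triplicate, with SD from three independent measurements.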

Sn expressing cells = conditions: liposomes decorated with the ligand; cited from earlier work
Sn [2] = conditions: liposomes decorated with the ligand; cited from earlier work
Sn [3] = conditions: natural ligand in a comparable assay; cited from earlier work

Chain of murine Sn (Q62230 20-136 limits assumed): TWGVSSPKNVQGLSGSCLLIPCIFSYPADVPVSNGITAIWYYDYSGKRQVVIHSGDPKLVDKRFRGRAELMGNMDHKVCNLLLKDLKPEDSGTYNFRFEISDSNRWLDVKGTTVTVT

In the case of “9-N-biphenylcarbamoyl-Neu5Acα2-6Galβ1-4GlcNAc [6′-^BPCNeu5Ac]”, the “survival in murine model of human B cell lymphoma” value [1] is listed as “prolong life”.

For `CC(=O)NC1C(O)OC(CO)C(OC2OC(CO)C(O)C(OC3(C(=O)O)CC(O)C(NC(C)=O)C(C(O)C(O)CNC(=O)c4ccc(-c5ccccc5)cc4)O3)C2O)C1O` (stereo not drawn) [Compound 1, 9-N-biphenylcarbamoyl-Neu5Acα2-3Galβ1-4GlcNAc], the IC50 (murine Sn) is listed as 4.8 µM and 4.82 µM, the “targeting of Sn expressing cells in vitro” value (Sn expressing cells) is listed as “capable of targeting Sn expressing cells in vitro” and the “selectivity for in vivo targeting” value (Sn [2]) is listed as “not sufficiently selective”.

Compound `CC(=O)NC1C(O)OC(CO)C(OC2OC(CO)C(O)C(OC3(C(=O)O)CC(O)C(NC(C)=O)C(C(O)C(O)CNC(=O)c4cc5c(s4)-c4ccccc4OC5)O3)C2O)C1O` (stereo not drawn) [Compound 2, 9-N-(4H-thieno[3,2-c]chromene-2-carbamoyl)-Neu5Acα 2-3Galβ1-4GlcNAc] has an IC50 (murine Sn) of 0.38 ± 0.04 µM.

For Neu5Acα2-3Galβ1-4GlcNAc, the IC50 (Sn [3]) is listed as 1300 µM.
